Measurements from different studies.
Compare with care: the assays were run in different laboratories.
Spike glycoprotein: Spike glycoprotein (Severe acute respiratory syndrome coronavirus 2, UniProt P0DTC2)

SMILES	target	read-out	mode	technique	tested at	quantity	result
C=C[C@@](C)(/C=C/c1ccc(O)cc1)CCC=C(C)C	Spike glycoprotein	binding				kon	1190 M⁻¹ s⁻¹
CC[C@H](C)[C@@H]1NC(=O)[C@H](C)NC(=O)[C@H](CCCCN)NC(=O)[C@H](Cc2c[nH]c3ccccc23)NC(=O)[C@H](CC(C)C)NC(=O)[C@H](CC(C)C)NC(=O)[C@H](C(C)C)NC(=O)[C@H](CC(=O)O)NC(=O)[C@H](Cc2ccccc2)NC(=O)[C@H](Cc2ccc(O)cc2)NC(=O)[C@@H](Cc2ccc(O)cc2)NC(=O)CSC[C@@H](C(N)=O)NC(=O)[C@H](CO)NC1=O	Spike glycoprotein	binding				koff	0.065 s⁻¹
O=C1c2c(O)cccc2C([C@@H]2O[C@H](CO)[C@@H](O)[C@H](O)[C@H]2O)c2cc(CO)cc(O)c21 (stereo partly shown)	Spike glycoprotein	binding		BLI		koff	0.0217 s⁻¹
CCCCCCCCCCCCCCCCCCCCCCCCCC(=O)N[C@@H](CO[C@H]1O[C@H](CO)[C@H](O)[C@H](O)[C@H]1O)[C@H](O)[C@H](O)CCCCCCCCCCCCCC	Cd1d1 (Mus musculus, UniProt P11609)	binding		SPR		kon	63000 M⁻¹ s⁻¹
Cn1cc(-c2cccc(N3CCc4c(sc5c4CC(C)(C)C5)C3=O)c2CO)cc(Nc2ccncn2)c1=O	Serine/threonine-protein kinase WNK2 (WNK2, Homo sapiens, UniProt Q9Y3S1)	enzyme activity	inhibitor		1 µM	inhibition	2%
O=c1c(O)c(-c2ccc(O)cc2)oc2cc(O)cc(O)c12	Spike glycoprotein	binding		BLI		koff	0.053 s⁻¹
C#Cc1n[nH]c2c(-c3cn(C(C)c4ccccn4)c(=O)[nH]c3=O)cc(F)cc12 (stereo not shown)	Receptor tyrosine-protein kinase erbB-2 (ERBB2, Homo sapiens, UniProt P04626)	enzyme activity	inhibitor		1 µM	inhibition	-4.5%
COc1ncccc1-c1cnn2ccc(N3CCN(C(=O)OC(C)C)CC3)nc12	Serine/threonine-protein kinase RIO1 (RIOK1, Homo sapiens, UniProt Q9BRS2)	binding		competition with immobilised ligand	1 µM	remaining binding	3.9%
CC[C@H](C)[C@@H]1NC(=O)[C@H](Cc2ccc(O)cc2)NC(=O)[C@H](C(C)C)NC(=O)[C@H]([C@@H](C)CC)NC(=O)[C@H](CO)NC(=O)[C@H](Cc2ccc(O)cc2)NC(=O)CSC[C@@H](C(N)=O)NC(=O)CNC(=O)[C@H](CCCNC(=N)N)NC(=O)CNC(=O)[C@H](C(C)C)NC(=O)[C@H](Cc2ccccc2)NC(=O)[C@H](CCCNC(=N)N)NC(=O)[C@H](C(C)C)NC(=O)[C@H](CCC(=O)O)NC(=O)CNC(=O)[C@H](CCCCN)NC1=O	Spike glycoprotein	binding				koff	0.0058 s⁻¹
Cc1nn(C)cc1-c1nc2c(N3CCN(Cc4ccc(Cl)cc4)CC3)c(Cl)cnc2[nH]1	Tyrosine-protein kinase ABL1, non-phosphorylated (ABL1, Homo sapiens, UniProt P00519, H396P)	binding		competition with immobilised ligand	1 µM	remaining binding	100%
Nc1ncc(-c2nc(N3CCOCC3)nc(N3CCOCC3)n2)c(C(F)F)n1	Tyrosine-protein kinase ABL1, non-phosphorylated (ABL1, Homo sapiens, UniProt P00519)	binding		competition with immobilised ligand	10 µM	remaining binding	70%
O=c1cc(-c2ccccc2)oc2c(O)c(O)ccc12	Spike glycoprotein	binding		BLI		koff	0.0482 s⁻¹
Cn1cc(-c2cc(F)cc(N3CCn4c(cc5c4CCCC5)C3=O)c2CO)cc(Nc2ccc(N3CCN(C4COC4)CC3)cn2)c1=O	Tyrosine-protein kinase ABL1 (ABL1, Homo sapiens, UniProt P00519, E255K)	enzyme activity	inhibitor		0.1 µM	inhibition	1%
